Measurements published in ChEMBL document CHEMBL2021791, “Synthesis, structure-activity relationships and biological evaluation of caudatin derivatives as novel anti-hepatitis B virus agents” (Bioorg Med Chem, 2012).

Legend:
[1] = tested on: Hepatitis B virus; test: Antiviral activity against Hepatitis B virus infected in human HepG2(2.2.15) cells assessed as suppression of HBsAg secretion by ELISA; format: functional, organism-based
[2] = tested on: Hepatitis B virus; test: Selectivity ratio of CC50 for human HepG2(2.2.15) cells to IC50 for Hepatitis B virus infected in human HepG2.2.15 cells assessed as suppression of HBsAg secretion; format: cell-based; details: read-out: Ratio CC50/IC50
How it was run: (§1)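 The selectivity index was calculated as CC50/IC50. CC50 is MTT cytotoxicity in HepG2 2.2.15 cells. No index was given where a value could not be obtained.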

[3] = tested on: Hepatitis B virus; test: Antiviral activity against Hepatitis B virus infected in human HepG2(2.2.15) cells assessed as suppression of HbeAg secretion by ELISA; format: functional, organism-based
[4] = tested on: Hepatitis B virus; test: Antiviral activity against Hepatitis B virus infected in human HepG2(2.2.15) cells assessed as inhibition of viral DNA replication by RT-PCR analysis; format: functional, organism-based
[5] = Cytotoxicity against human HepG2(2.2.15) cells by MTT assay; format: cell-based; details: HepG2(2.2.15) cells
How it was run: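 HepG2 2.2.15 cells were exposed to compounds and viability was read by a modified MTT method. CC50 is the concentration giving 50% cytotoxicity. Values are means of at least two experiments.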

[6] = tested on: Hepatitis B virus; test: Selectivity ratio of CC50 for human HepG2(2.2.15) cells to IC50 for Hepatitis B virus infected in human HepG2(2.2.15) cells assessed as inhibition of viral replication; format: cell-based; details: read-out: Ratio CC50/IC50; how it was run: as §1
[7] = tested on: Hepatitis B virus; test: Selectivity ratio of CC50 for human HepG2(2.2.15) cells to IC50 for Hepatitis B virus infected in human HepG2(2.2.15) cells assessed as suppression of HBeAg secretion; format: cell-based; details: read-out: Ratio CC50/IC50; how it was run: as §1

| SMILES | IC50 [1] [µM] | selectivity ratio [2] | IC50 [3] [µM] | IC50 [4] [µM] | CC50 [5] [µM] | selectivity ratio [6] | selectivity ratio [7] |
| --- | --- | --- | --- | --- | --- | --- | --- |
| COCC(=O)O[C@H]1CC[C@@]2(C)C(=CC[C@]3(O)[C@@H]2C[C@@H](OC(=O)/C=C(\C)C(C)C)[C@@]2(C)[C@]3(O)CC[C@@]2(O)C(C)=O)C1 | 70.4 | 1.4 | > 836 | 104 | 102 | – | – |
| CCOCC(=O)O[C@H]1CC[C@@]2(C)C(=CC[C@]3(O)[C@@H]2C[C@@H](OC(=O)/C=C(\C)C(C)C)[C@@]2(C)[C@]3(O)CC[C@@]2(O)C(C)=O)C1 | 68.2 | 1.7 | > 153 | 13.8 | 116 | 8.4 | – |
| CC(=O)[C@]1(O)CC[C@@]2(O)[C@]1(C)[C@H](OC(=O)/C=C(\C)C(C)C)C[C@@H]1[C@@]3(C)CC[C@H](OC(=O)CC#N)CC3=CC[C@]12O | 100 | 1.2 | > 161 | 7.32 | 122 | 10.5 | – |
| COC(=O)COCC(=O)O[C@H]1CC[C@@]2(C)C(=CC[C@]3(O)[C@@H]2C[C@@H](OC(=O)/C=C(\C)C(C)C)[C@@]2(C)[C@]3(O)CC[C@@]2(O)C(C)=O)C1 | 51.6 | – | 78.6 | > 105 | 25.3 | – | – |
| CC(=O)[C@]1(O)CC[C@@]2(O)[C@]1(C)[C@H](OC(=O)/C=C(\C)C(C)C)C[C@@H]1[C@@]3(C)CC[C@H](OC(=O)CN(C)C)CC3=CC[C@]12O | 87.2 | – | > 749 | 13.8 | 50.5 | 3.6 | – |
| CC(=O)[C@]1(O)CC[C@@]2(O)[C@]1(C)[C@H](OC(=O)/C=C(\C)C(C)C)C[C@@H]1[C@@]3(C)CC[C@H](OC(=O)c4cccnc4)CC3=CC[C@]12O | 20.8 | 2.4 | > 1040 | 4.05 | 50.4 | 12.4 | – |
| CC(=O)[C@]1(O)CC[C@@]2(O)[C@]1(C)[C@H](OC(=O)/C=C(\C)C(C)C)C[C@@H]1[C@@]3(C)CC[C@H](OC(=O)c4ccc(F)nc4)CC3=CC[C@]12O | 15.6 | – | > 687 | 4.97 | 14.3 | 2.9 | – |
| CC(=O)[C@]1(O)CC[C@@]2(O)[C@]1(C)[C@H](OC(=O)/C=C(\C)C(C)C)C[C@@H]1[C@@]3(C)CC[C@H](OC(=O)c4ccc(Br)cn4)CC3=CC[C@]12O | 76.5 | – | > 626 | 12.5 | 48.4 | 3.9 | – |
| CC(=O)[C@]1(O)CC[C@@]2(O)[C@]1(C)[C@H](OC(=O)/C=C(\C)C(C)C)C[C@@H]1[C@@]3(C)CC[C@H](OC(=O)c4cnccn4)CC3=CC[C@]12O | 95.5 | – | < 50.3 | 47.9 | 61.3 | 1.3 | > 1.2 |
| CC(=O)[C@]1(O)CC[C@]23OC(C)(C)O[C@]24CC=C2C[C@@H](O)CC[C@]2(C)[C@H]4C[C@@H](OC(=O)/C=C(\C)C(C)C)[C@@]31C | 168 | 3 | > 1720 | 218 | 512 | 2.3 | – |
| CC(=O)[C@]1(O)CC[C@@]2(O)[C@]1(C)[C@H](OC(=O)/C=C(\C)C(C)C)C[C@@H]1[C@@]3(C)CC[C@H](OC(=O)c4ccnn4C)CC3=CC[C@]12O | 14.5 | – | > 721 | 2.82 | 10.1 | 3.6 | – |
| COc1cc(C(=O)O[C@H]2CC[C@@]3(C)C(=CC[C@]4(O)[C@@H]3C[C@@H](OC(=O)/C=C(\C)C(C)C)[C@@]3(C)[C@]4(O)CC[C@@]3(O)C(C)=O)C2)on1 | 201 | – | > 1180 | 17 | 133 | 7.8 | – |
| CC(=O)[C@]1(O)CC[C@@]2(O)[C@]1(C)[C@H](OC(=O)/C=C(\C)C(C)C)C[C@@H]1[C@@]3(C)CC[C@H](OC(=O)Cc4ccncc4)CC3=CC[C@]12O | 19.7 | – | > 32.8 | > 414 | 39.9 | – | – |
| CC(=O)N1CCC[C@H]1C(=O)O[C@H]1CC[C@@]2(C)C(=CC[C@]3(O)[C@@H]2C[C@@H](OC(=O)/C=C(\C)C(C)C)[C@@]2(C)[C@]3(O)CC[C@@]2(O)C(C)=O)C1 | 70.7 | 1.5 | > 638 | 65.7 | 106 | 1.6 | – |
| CC(=O)N1CCC(C(=O)O[C@H]2CC[C@@]3(C)C(=CC[C@]4(O)[C@@H]3C[C@@H](OC(=O)/C=C(\C)C(C)C)[C@@]3(C)[C@]4(O)CC[C@@]3(O)C(C)=O)C2)CC1 | 93.2 | – | < 62.1 | 54.8 | 62.1 | 1.1 | > 1 |
| CC(=O)[C@]1(O)CC[C@@]2(O)[C@]1(C)[C@H](OC(=O)/C=C(\C)C(C)C)C[C@@H]1[C@@]3(C)CC[C@H](OC(=O)COCC(=O)O)CC3=CC[C@]12O | 524 | – | 115 | 164 | 274 | 1.7 | 2.4 |
| CC(=O)[C@]1(O)CC[C@@]2(O)[C@]1(C)[C@H](OC(=O)/C=C(\C)C(C)C)C[C@@H]1[C@@]3(C)CC[C@H](OC(=O)CCCC(=O)O)CC3=CC[C@]12O | > 385 | – | > 385 | 289 | 310 | 1.1 | – |
| COP(=O)(OC)O[C@H]1CC[C@@]2(C)C(=CC[C@]3(O)[C@@H]2C[C@@H](OC(=O)/C=C(\C)C(C)C)[C@@]2(C)[C@]3(O)CC[C@@]2(O)C(C)=O)C1 | > 1750 | – | > 1750 | 105 | 560 | 5.3 | – |
| CC(=O)[C@]1(O)CC[C@@]2(O)[C@]1(C)[C@H](OC(=O)/C=C(\C)C(C)C)C[C@@H]1[C@@]3(C)CC[C@H](OP(=O)(Oc4ccccc4)Oc4ccccc4)CC3=CC[C@]12O | > 1940 | – | > 1940 | > 485 | > 1940 | – | – |
| CC(=O)[C@]1(O)CC[C@@]2(O)[C@]1(C)[C@H](OC(=O)/C=C(\C)C(C)C)C[C@@H]1[C@@]3(C)CC[C@H](OC(=O)CO)CC3=CC[C@]12O | 192 | – | 147 | 219 | 136 | – | – |
| COCC(=O)O[C@H]1CC[C@@]2(C)C(=CC[C@]3(O)[C@@H]2C[C@@H](OC(=O)/C=C(\C)C(C)C)[C@@]2(C)[C@]3(O)CC[C@@]2(OC(=O)COC)C(C)=O)C1 | 331 | > 4.2 | > 1400 | 288 | > 1400 | > 4.9 | – |
| CC(=O)[C@]1(OC(=O)/C=C/c2ccccc2Cl)CC[C@@]2(O)[C@]1(C)[C@H](OC(=O)/C=C(\C)C(C)C)C[C@@H]1[C@@]3(C)CC[C@H](OC(=O)/C=C/c4ccccc4Cl)CC3=CC[C@]12O | 599 | 1.6 | > 257 | > 148 | > 538 | – | – |
| CC(=O)[C@]1(OC(=O)/C=C/c2cc(F)cc(F)c2)CC[C@@]2(O)[C@]1(C)[C@H](OC(=O)/C=C(\C)C(C)C)C[C@@H]1[C@@]3(C)CC[C@H](OC(=O)/C=C/c4cc(F)cc(F)c4)CC3=CC[C@]12O | > 1580 | – | > 1580 | 183 | > 1580 | > 8.7 | – |
| CC(=O)[C@]1(OC(=O)CCN2C(=O)c3ccccc3C2=O)CC[C@@]2(O)[C@]1(C)[C@H](OC(=O)/C=C(\C)C(C)C)C[C@@H]1[C@@]3(C)CC[C@H](OC(=O)CCN4C(=O)c5ccccc5C4=O)CC3=CC[C@]12O | > 809 | – | > 809 | > 202 | > 809 | – | – |
| CC(=O)[C@]1(OC(=O)CCC(=O)O)CC[C@@]2(O)[C@]1(C)[C@H](OC(=O)/C=C(\C)C(C)C)C[C@@H]1[C@@]3(C)CC[C@H](OC(=O)CCC(=O)O)CC3=CC[C@]12O | 653 | – | > 966 | > 241 | 483 | – | – |
| CC(=O)[C@]1(OC(=O)CCCC(=O)O)CC[C@@]2(O)[C@]1(C)[C@H](OC(=O)/C=C(\C)C(C)C)C[C@@H]1[C@@]3(C)CC[C@H](OC(=O)CCCC(=O)O)CC3=CC[C@]12O | > 268 | – | > 268 | > 268 | > 268 | – | – |
| CC(=O)[C@]1(O)CC[C@@]2(O)[C@]1(C)[C@H](OC(=O)/C=C(\C)C(C)C)C[C@@H]1[C@@]3(C)CCC(=O)CC3=CC(=O)[C@]12O | 205 | – | > 1630 | 113 | 155 | 1.4 | – |
| CC(=O)[C@]1(O)CC[C@@]2(O)[C@]1(C)[C@H](OC(=O)/C=C(\C)C(C)C)C[C@@H]1[C@@]3(C)CC[C@H](O)C[C@@]34O[C@H]4C[C@]12O | 189 | 1.2 | 1140 | 184 | 226 | 1.2 | – |
| C/C(=C\C(=O)O[C@@H]1C[C@@H]2[C@@]3(C)CC[C@H](O)CC3=CC[C@@]2(O)[C@@]2(O)CC[C@@](O)(C(C)O)[C@@]12C)C(C)C (stereo partly drawn) | 307 | – | > 1050 | 172 | 217 | 1.3 | – |
